Experimental findings from ChEMBL document CHEMBL4602642, “Pyrola incarnata demonstrates neuroprotective effects against β-amyloid-induced memory impairment in mice” (Bioorg Med Chem Lett, 2020) are described below.

Each structure is given as a SMILES string. Activity calls are given as the source filed them. The rule behind the calls is not given here.

Data set [1] concerns Mus musculus. The experiment in a line: Cognitive enhancing effect in orally dosed C57BL/6 mouse model of amyloid beta (25 to 35) peptide-induced memory impairment assessed as reduction in escape latency time to find removed platform position measured on 4th day by Barnes maze test. In kind it is functional, organism-based. Put shortly: (§1)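 Mice given Aβ25–35 by intracerebroventricular injection were run in a Barnes maze. Latency to enter the escape box was recorded over the training sessions, and latency and mistake counts were scored in the probe trial. Results are mean ± SEM.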

The subject of data set [2] is Mus musculus. As to the kind of experiment: Cognitive enhancing effect in C57BL/6 mouse model of amyloid beta (25 to 35) peptide-induced memory impairment assessed as reduction in escape latency time to find removed platform position at 56 mg/kg, po administered via gavage and measured on 5th day by Morris water maze test. The note with it: in the assay text read “6th day” for “5th day”. It counts as functional, organism-based. In a few lines:
(§2)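 Mice given intracerebroventricular Aβ25–35 received 14, 28 or 56 mg/kg, or an equal volume of vehicle. Morris water maze: swim speed taken on day 1, escape latency recorded in training sessions, probe trial on day 6 with the platform removed (time to target and platform crossings scored). n = 9 per group, mean ± SEM.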

The subject of data set [3] is Mus musculus. The experiment in a line: Cognitive enhancing effect in C57BL/6 mouse model of amyloid beta (25 to 35) peptide-induced memory impairment assessed as reduction in mistake time to find removed platform position at 56 mg/kg, po administered via gavage and measured on 4th day by Barnes maze test. In kind it is functional, organism-based. In a few lines:
(§3)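 Barnes maze in mice given intracerebroventricular Aβ25–35: latency to enter the escape box over the training days, plus latency and mistake counts in the probe trial, each compared with the vehicle-treated Aβ25–35 group. Results are mean ± SEM.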

Data set [4] is described as follows: Effect on locomotory activity in C57BL/6 mouse model of amyloid beta (25 to 35) peptide-induced memory impairment assessed as change in mean speed of swimming at 14 to 56 mg/kg, po administered via gavage by Morris water maze test. In kind it is ADME, organism-based. The settings on record: in vivo. In a few lines: as §2
The test system of data set [5] is Mus musculus. As to the kind of experiment: Cognitive enhancing effect in C57BL/6 mouse model of amyloid beta (25 to 35) peptide-induced memory impairment assessed as reduction in time to reach the target quadrants at 14 to 56 mg/kg, po administered via gavage and measured on 6th day by Morris water maze test. It counts as functional, organism-based. Put shortly:
as §2

Data set [6] deals with Mus musculus. As to the kind of experiment: Cognitive enhancing effect in C57BL/6 mouse model of amyloid beta (25 to 35) peptide-induced memory impairment assessed as reduction in escape latency time to find removed platform position at 28 mg/kg, po administered via gavage and measured on 5th day by Morris water maze test. In kind it is functional, organism-based. Put shortly:
as §2

Data set [7] deals with Mus musculus. The experiment in a line: Neuroprotective activity in orally dosed amyloid beta (25 to 35) peptide-induced memory impairment C57BL/6 mouse model assessed as reduction in amyloid beta (25 to 35) peptide deposition administered via gavage by DAPI staining based immunohistochemical analysis. It counts as functional, organism-based. In a few lines:
(§4)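 Hippocampal sections from Aβ25–35-injected mice after long-term dosing were immunostained for Aβ25–35 (red) and Iba-1 (green) with DAPI counterstain. Integral optical density was quantified and given as mean ± SEM.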

For data set [8], the system named is Mus musculus. The experiment in a line: Cognitive enhancing effect in C57BL/6 mouse model of amyloid beta (25 to 35) peptide-induced memory impairment assessed as reduction in escape latency time to find removed platform position at 56 mg/kg, po administered via gavage and measured on 4th day by Barnes maze test. In kind it is functional, organism-based. In a few lines:
as §3

The subject of data set [9] is Mus musculus. As to the kind of experiment: Cognitive enhancing effect in C57BL/6 mouse model of amyloid beta (25 to 35) peptide-induced memory impairment assessed as reduction in escape latency time to find removed platform position at 14 mg/kg, po administered via gavage and measured on 5th day by Morris water maze test. It counts as functional, organism-based. Put shortly:
as §2

The test system of data set [10] is Mus musculus. The experiment in a line: Neuroprotective activity in amyloid beta (25 to 35) peptide-induced memory impairment C57BL/6 mouse model assessed as reduction in amyloid beta (25 to 35) peptide deposition at 14 to 56 mg/kg, po administered via gavage by DAPI staining based immunohistochemical analysis. In kind it is functional, organism-based. In a few lines:
as §4

A short description of data set [11]: Effect on locomotory activity in C57BL/6 mouse model of amyloid beta (25 to 35) peptide-induced memory impairment assessed as change in number of line crossing at 14 to 56 mg/kg, po administered via gavage measured for 5 mins by open field test. It counts as ADME, organism-based. The settings on record: in vivo. Put shortly: (§5)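 Open-field test after intracerebroventricular Aβ25–35 and dosing at 14, 28 or 56 mg/kg or vehicle. Line crossings and mean speed were counted during a 5-minute session. Results are mean ± SEM.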

Data set [12] relates to Mus musculus. As to the kind of experiment: Cognitive enhancing effect in orally dosed C57BL/6 mouse model of amyloid beta (25 to 35) peptide-induced memory impairment assessed as reduction in mistake time to find removed platform position measured on 4th day by Barnes maze test. It counts as functional, organism-based. Put shortly: as §1
Data set [13] concerns Mus musculus. As to the kind of experiment: Cognitive enhancing effect in orally dosed C57BL/6 mouse model of amyloid beta (25 to 35) peptide-induced memory impairment assessed as increase in crossing numbers of target quadrants administered via gavage and measured on 6th day by Morris water maze test. It counts as functional, organism-based. In a few lines: as §2
Data set [14] in a line: Effect on locomotory activity in C57BL/6 mouse model of amyloid beta (25 to 35) peptide-induced memory impairment assessed as change in mean speed at 14 to 56 mg/kg, po administered via gavage measured for 5 mins by open field test. It counts as ADME, organism-based. The note with it: in vivo. Put shortly: as §5
Data set [15] has as its system Mus musculus. As to the kind of experiment: Neuroprotective activity in amyloid beta (25 to 35) peptide-induced memory impairment C57BL/6 mouse model assessed as increase in number of microglia expression at 14 to 56 mg/kg, po administered via gavage by DAPI staining based immunohistochemical analysis. It counts as functional, organism-based. Put shortly:
as §4

Data set [16] concerns Mus musculus. The experiment in a line: Neuroprotective activity in orally dosed amyloid beta (25 to 35) peptide-induced memory impairment C57BL/6 mouse model assessed as increase in Iba1 expression administered via gavage by DAPI staining based immunohistochemical analysis. In kind it is functional, organism-based. Put shortly: as §4
The subject of data set [17] is Mus musculus. The experiment in a line: Cognitive enhancing effect in C57BL/6 mouse model of amyloid beta (25 to 35) peptide-induced memory impairment assessed as reduction in escape latency time to find removed platform position at 14 to 56 mg/kg, po administered via gavage and measured on 6th day by Morris water maze test. In kind it is functional, organism-based. In a few lines:
as §2

On to `C[C@H]1[C@H](C)CC[C@]2(C(=O)O)CC[C@]3(C)C(=CC[C@@H]4[C@@]5(C)CC[C@H](O)C(C)(C)[C@@H]5CC[C@]43C)[C@H]12` [URSOLIC ACID], for which the Activity entry in the data set on Mus musculus [1] is “Dose-dependent effect”; in data set [4], “Non-Toxic”; in the data set on Mus musculus [7] it was “Dose-dependent effect”; in data set [11], “Non-Toxic”; with Mus musculus [12], “Dose-dependent effect”; in the data set with Mus musculus [13], “Dose-dependent effect”. Besides, the Activity result in [14] was “Non-Toxic”; in the data set with Mus musculus [16], “Dose-dependent effect”. Moreover, the outcome with Mus musculus [2], in the data set with Mus musculus [3], in the data set on Mus musculus [5], in the data set with Mus musculus [6], in the data set with Mus musculus [8] and in the data set with Mus musculus [9] was Active. In addition, the outcome in the data set with Mus musculus [10], with Mus musculus [15] and in the data set with Mus musculus [17] was Active.
